Results taken from PubChem BioAssay.
The source made the active and inactive calls.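 The calls were made as follows, unless noted: active = a full or partial loss of lipid-probe fluorescence in the fish gall bladder, intestine or both, judged by eye; inactive = no fluorescence loss, or compound toxic to the fish.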

Columns and labels:
[1] = inhibitors of TNFa-induced NFkB p65 translocation, primary screen, imaging, HUVEC, MLSMR starter and 10KST1 sets (AID 438;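 active = inhibition above 20% together with a positive visual image hit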;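 also: compound added about 3h40 before a 20 min TNFalpha stimulation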;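 as to inhibition: signal is the nuclear over cytoplasmic p65 intensity ratio per well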); conditions: HUVEC TNFa-induced p65 nuclear translocation; cell count: measured here: nuclei count (cytotoxicity indicator), at 2.08 µM; inhibition: at 2 µM, stronger effect = higher value, 0% TNFa-plus-vehicle, 100% no-TNFa wells
[2] = endothelial E-selectin expression blockers – imaging, HUVEC, immunofluorescence, MLSMR starter and 10KST1 sets, primary screen (AID 487;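 active = visually confirmed hit in the image check and inhibition above 20%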;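 as to inhibition: signal is fraction of cell area covered by stained E-selectin grains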;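 as to nuclei count: 100% = median nuclei count of all wells on the same plate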); conditions: HUVEC TNFalpha-induced E-selectin immunofluorescence imaging, at 2 µM; inhibition: stronger effect = higher value; nuclei count: measured here: cell number, toxicity
[3] = Primary imaging screen for DUSP6 inhibitors that restore phospho-Erk in transfected HeLa cells, chemical complementation (AID 609;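 active = compounds giving at least 50% inhibition in the cell-based MKP-3 phosphatase rescue imaging test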;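 as to inhibition: phospho-Erk level distribution per well compared with pooled transfected vehicle control wells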); conditions: HeLa MKP-3 transfected, phospho-Erk imaging KS statistic, at 10 µM, cells stimulated with TPA for 15 min
[4] = molecular target: Dual specificity protein phosphatase 6 (Homo sapiens) (UniProt Q16828); assay: as above; conditions: HeLa MKP-3 transfected, phospho-Erk imaging KS statistic; at 10 µM; stronger effect = higher value; cells stimulated with TPA for 15 min
[5] = molecular target: Voltage-gated potassium channel subunit beta-2 (Rattus norvegicus) (UniProt P62483); assay: inhibitors of rat Kvbeta2 reductase activity – biochemical, NADPH fluorescence, primary screen (AID 622;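 active = fluorescence slope higher than the sample average by over 3 SD, cut at about -0.22 in these data, passing the limit was not always enough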;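 also: slope of raw intensity against log time taken from 70 to 1610 s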); conditions: recombinant KvBeta, 4-cyanobenzaldehyde reduction, at 10 µM, stronger effect = higher value
[6] = molecular target: Voltage-gated potassium channel subunit beta-2 (Rattus norvegicus) (UniProt P62483); assay: enhancers of rat Kvbeta2 NADPH turnover – biochemical, NADPH fluorescence, primary screen (AID 623;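 active = NADPH fluorescence slope more negative than the mean of all samples by about 3 SD, 99.7% confidence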;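 also: fluorescence intensity change per second fitted from 20 to 320 s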); conditions: Recombinant KvBeta, NADPH fluorescence decrease slope, 10 min; at 10 µM; stronger effect = lower value
[7] = molecular target: Alpha-2C adrenergic receptor (Homo sapiens) (UniProt P18825); assay: compounds altering alpha2C-coupled GIRK flux – cell-based, HEK293 alpha2C/GIRK1/2, thallium flux, primary screen (AID 624;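 active = fluorescence slope after compound addition differing from the mean of all screened samples at 99.7% confidence, in either direction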;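 also: slope of fluorescence ratio to pre-addition baseline per second over 15 to 24 s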); conditions: thallium flux BTC fluorescence, at 10 µM, actives lie on both sides
[8] = inhibitors of larval lipid processing in zebrafish, primary screen, whole organism, PED6 fluorescence, gall bladder and intestine (AID 686); conditions: Zebrafish larvae PED6 lipid processing, fluorescence scoring; screened at 20 µM (by protocol);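 also: larvae 5 to 7 days old with five fish per well; signal comes from phospholipase A2 cleavage of quenched PED6 carried via bile; overnight exposure to compound and PED6 before scoring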
Summary of the method: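 system = live zebrafish larvae aged 5-7 days, whole organism | probe or stimulus = ingested quenched lipid PED6 at 100 nM | doses = 20 µM single dose | timing = overnight exposure | detection = fluorescence microscopy with visual scoring of gall bladder and intestine | read-out = visual per-well fluorescence inhibition score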

[9] = loss of swimming-algae plug formation – whole organism, Chlamydomonas reinhardtii, WT vs cilia-less mutant, absorbance, 96-well, primary screen (AID 463189;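 active = inhibition at or above 50% relative to wild type and mutant plate controls; inactive = inhibition below 50%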;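 also: 0% = wild type cc124 cells in DMSO and 100% = ciliumless bld1 mutant cells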); conditions: Chlamydomonas reinhardtii gravitaxis, OD600 absorbance, 2 days; at 10 µM; stronger effect = higher value
[10] = measured here: cell density z-score
[11] = measured here: nuclear c-Myc green intensity z-score
[12] = measured here: nuclear pErk red intensity z-score, stronger effect = higher value

Sequence of Dual specificity protein phosphatase 6 (Homo sapiens) (Q16828 whole entry, looked up): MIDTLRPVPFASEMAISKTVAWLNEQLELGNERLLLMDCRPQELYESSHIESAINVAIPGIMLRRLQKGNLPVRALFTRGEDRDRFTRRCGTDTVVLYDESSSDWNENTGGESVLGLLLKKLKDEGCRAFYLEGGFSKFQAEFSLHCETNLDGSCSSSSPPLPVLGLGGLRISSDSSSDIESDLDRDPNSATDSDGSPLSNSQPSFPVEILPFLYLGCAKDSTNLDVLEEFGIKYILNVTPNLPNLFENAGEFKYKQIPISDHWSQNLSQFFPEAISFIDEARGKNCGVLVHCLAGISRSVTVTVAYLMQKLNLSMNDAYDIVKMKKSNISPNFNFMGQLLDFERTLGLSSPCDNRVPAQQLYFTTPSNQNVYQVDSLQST
Sequence of Alpha-2C adrenergic receptor (Homo sapiens) (P18825 whole entry, looked up): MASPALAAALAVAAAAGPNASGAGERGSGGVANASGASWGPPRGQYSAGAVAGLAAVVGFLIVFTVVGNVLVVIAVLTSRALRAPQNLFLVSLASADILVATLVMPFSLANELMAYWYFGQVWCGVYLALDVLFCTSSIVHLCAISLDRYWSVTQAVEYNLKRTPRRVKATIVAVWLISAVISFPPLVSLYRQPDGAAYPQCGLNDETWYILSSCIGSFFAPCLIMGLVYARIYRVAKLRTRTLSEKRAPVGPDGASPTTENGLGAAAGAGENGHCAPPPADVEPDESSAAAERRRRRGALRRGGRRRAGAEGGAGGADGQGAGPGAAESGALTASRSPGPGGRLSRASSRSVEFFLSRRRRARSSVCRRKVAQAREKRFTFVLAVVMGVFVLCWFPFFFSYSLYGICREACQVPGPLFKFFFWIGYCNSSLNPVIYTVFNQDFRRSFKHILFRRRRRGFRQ
Sequence of Voltage-gated potassium channel subunit beta-2 (Rattus norvegicus) (P62483 whole entry, looked up): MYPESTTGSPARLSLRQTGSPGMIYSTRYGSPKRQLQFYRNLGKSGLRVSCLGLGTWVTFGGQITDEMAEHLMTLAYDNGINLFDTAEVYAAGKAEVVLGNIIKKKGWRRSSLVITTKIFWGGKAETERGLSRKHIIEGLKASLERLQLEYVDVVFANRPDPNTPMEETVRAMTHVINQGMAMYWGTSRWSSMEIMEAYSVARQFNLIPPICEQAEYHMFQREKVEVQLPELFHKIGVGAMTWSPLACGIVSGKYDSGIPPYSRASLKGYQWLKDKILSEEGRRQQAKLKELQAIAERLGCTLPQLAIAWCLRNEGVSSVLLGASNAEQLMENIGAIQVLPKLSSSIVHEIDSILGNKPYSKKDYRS

| Structure (SMILES) | cell count [1] | inhibition [1] | inhibition [2] | nuclei count [2] | z-score [3, 10] | z-score [3, 11] | z-score [3, 12] | inhibition [4] | fluorescence slope [5] | NADPH fluorescence slope [6] | slope [7] | outcome [8] | inhibition [9] |
| --- | --- | --- | --- | --- | --- | --- | --- | --- | --- | --- | --- | --- | --- |
| COc1cc(C2C3C(=O)N(c4ccccc4)C(=O)C3ON2c2ccccc2)ccc1O (stereo unspecified) | 322 | -4.2% (inactive) | -22.7% (inactive) | 171% | 0.353 | -0.666 | -0.00927 | 5.42% (inactive) | -0.418 (inactive) | -0.000156 (inactive) | 0.00862 (inactive) | inactive | -1.03% (inactive) |
| CCC1(C)Cc2c(sc3c2c(=O)n(C)c2nnc(SCc4ccccc4)n32)CO1 (stereo unspecified) | 584 | 1.3% (inactive) | -171% (inactive) | 156% | -0.0769 | -0.7 | -1.21 | 3.56% (inactive) | -0.286 (inactive) | -6.4e-06 (inactive) | 0.00603 (inactive) | inactive | 16.4% (inactive) |
| COc1ccccc1Cn1c2nc3ccccc3nc2c2c(=O)n(CC(C)C)cnc21 | 340 | -7.7% (inactive) | -28.2% (inactive) | 148% | 0.356 | -0.852 | -0.477 | -8.59% (inactive) | -0.425 (inactive) | -0.000144 (inactive) | 0.00898 (inactive) | inactive | 6.68% (inactive) |
| COc1ccccc1N1CCN(CCCCOc2ccc(F)cc2)CC1 | 461 | -6.8% (inactive) | -62.1% (inactive) | 116% | 1.12 | -0.735 | -0.613 | 26.6% (inactive) | -0.52 (inactive) | -3.7e-05 (inactive) | 0.00493 (inactive) | inactive | 9.82% (inactive) |
| COCCOCCOCCC(=O)NC1CC2CCC1(C)C2(C)C (stereo unspecified) | 580 | -10.5% (inactive) | 32.9% (inactive) | 158% | 0.451 | -0.414 | -0.476 | 6.51% (inactive) | -0.459 (inactive) | -1.1e-05 (inactive) | 0.00758 (inactive) | inactive | 13.6% (inactive) |
| CCCSC1=C(C#N)C(c2ccc(OC)cc2)C2=C(CC(C)(C)CC2=O)N1 (stereo unspecified) | 364 | -8.4% (inactive) | -74.2% (inactive) | 160% | 1.35 | -0.891 | 0.22 | -4.59% (inactive) | -0.439 (inactive) | -0.000144 (inactive) | 0.00555 (inactive) | inactive | 15.5% (inactive) |
| Cn1c(NCC(O)c2ccccc2)nc2c1c(=O)n(Cc1ccc(Cl)c(Cl)c1)c(=O)n2C (stereo unspecified) | 669 | -6.1% (inactive) | -18.3% (inactive) | 162% | 0.306 | 0.44 | 1.81 | 6.04% (inactive) | -0.518 (inactive) | -3.6e-05 (inactive) | 0.00441 (inactive) | inactive | 75.1% (active) |
| COc1ccc(C2C(C#N)=C(N)SC(N)=C2C#N)cc1OC | 280 | -16.8% (inactive) | -21.6% (inactive) | 85.8% | 0.114 | 1.01 | -1.06 | -10.5% (inactive) | -0.401 (inactive) | -5.5e-05 (inactive) | 0.00592 (inactive) | inactive | -3.02% (inactive) |
| COc1ccc(OC(=O)c2cc3ccccc3o2)cc1 | 610 | -1.1% (inactive) | 77.3% (active) | 142% | -0.358 | -0.13 | -0.531 | -9.66% (inactive) | -0.377 (inactive) | -3.8e-05 (inactive) | 0.0058 (inactive) | inactive | -0.854% (inactive) |
| Cc1ccc2[nH]c3c(N4CCN(Cc5ccc6c(c5)OCO6)CC4)ncnc3c2c1 | 390 | -21.4% (inactive) | -47.6% (inactive) | 168% | -0.222 | 0.595 | -3.73 | -3.5% (inactive) | -0.396 (inactive) | -0.000159 (inactive) | 0.00427 (inactive) | inactive; toxic | 140% (active) |
| O=C(NC1(C(F)(F)F)C(=O)Nc2c1c(=O)[nH]c(=O)n2-c1ccccc1)c1cccnc1 (stereo unspecified) | 471 | 1.9% (inactive) | -47.1% (inactive) | 106% | -0.151 | -1.59 | 0.837 | 3.5% (inactive) | -0.52 (inactive) | -2.5e-05 (inactive) | 0.00618 (inactive) | inactive | 32% (inactive) |
| CCCCn1c(O)c(C=NCCCN(C)C)c(=O)[nH]c1=O | 445 | 4.1% (inactive) | -38.4% (inactive) | 117% | 1.16 | -1.01 | -0.649 | 4.25% (inactive) | -0.44 (inactive) | 2.3e-06 (inactive) | 0.0074 (inactive) | inactive | 10.3% (inactive) |
| C=CCc1cccc(/C=N/c2ncn[nH]2)c1O | 470 | -9% (inactive) | -90.5% (inactive) | 148% | -0.648 | 0.659 | -0.784 | 11.9% (inactive) | -0.491 (inactive) | -0.000107 (inactive) | 0.00453 (inactive) | inactive | -13.3% (inactive) |
| CCCc1nn(C)c2c1C(c1cccnc1)C(C#N)=C(N)O2 (stereo unspecified) | 521 | -5.3% (inactive) | -50.3% (inactive) | 183% | 0.834 | 0.991 | -0.817 | 9.61% (inactive) | -0.274 (inactive) | 4.2e-08 (inactive) | 0.00487 (inactive) | inactive | 14.7% (inactive) |
| Cc1nccn1-c1cc(C(C)C)c(C#N)c2nc3ccccc3n12 | 468 | -22.6% (inactive) | -68.2% (inactive) | 140% | 1.43 | -0.347 | -0.664 | 8.31% (inactive) | -0.524 (inactive) | -2.8e-05 (inactive) | 0.0063 (inactive) | inactive | 23% (inactive) |
| CCOc1ccc(CC2CC(=O)NC2=O)cc1 (stereo unspecified) | 622 | 2.8% (inactive) | -113% (inactive) | 185% | -0.992 | -0.148 | 1.17 | -0.159% (inactive) | -0.484 (inactive) | -9.9e-05 (inactive) | 0.00492 (inactive) | inactive | 9.39% (inactive) |
| CCCOc1ccc(/C(O)=C2/C(=O)C(=O)N(CCCn3ccnc3)C2c2cccs2)cc1 (stereo unspecified) | 537 | -14.3% (inactive) | -124% (inactive) | 150% | -0.681 | -0.103 | 0.12 | -18.6% (inactive) | -0.495 (inactive) | -3.4e-05 (inactive) | 0.00501 (inactive) | inactive | 0.323% (inactive) |
| Cc1ccc(C(=O)C2=C(O)C(=O)N(c3ncccn3)C2c2cccc(Cl)c2)o1 (stereo unspecified) | 472 | -8.1% (inactive) | -43% (inactive) | 177% | 0.573 | 0.527 | -0.321 | 0.671% (inactive) | -0.287 (inactive) | -2.1e-05 (inactive) | 0.00586 (inactive) | inactive | 1.33% (inactive) |
| CN=c1sc2ccccc2n1CC(O)COc1ccccc1 (stereo unspecified) | 462 | -11% (inactive) | -95.8% (inactive) | 204% | -0.699 | 0.37 | 0.00223 | -0.624% (inactive) | -0.362 (inactive) | -2.9e-05 (inactive) | 0.00426 (inactive) | inactive | -3.38% (inactive) |
| CC(C)OC(=O)C(C#N)c1nc2ccccc2nc1N1CCCC1 (stereo unspecified) | 485 | -22.5% (inactive) | -48.2% (inactive) | 129% | 2.22 | -1.34 | -1.3 | 22.7% (inactive) | -0.543 (inactive) | -1.4e-05 (inactive) | 0.00397 (inactive) | inactive | 5.71% (inactive) |
| CCOC(=O)c1c(NC(=O)CCN2CCOCC2)sc2c1CC(C)(C)OC2 | 658 | -8.1% (inactive) | -45.3% (inactive) | 163% | 0.476 | 1.14 | 0.27 | -7.28% (inactive) | -0.422 (inactive) | -3e-05 (inactive) | 0.00607 (inactive) | inactive | -12.8% (inactive) |
| O=C(c1ccccc1F)N1CCC(N2CCCCCC2)CC1 | 332 | -3.1% (inactive) | -138% (inactive) | 95.6% | 0.261 | -1.02 | -0.289 | 15.1% (inactive) | -0.493 (inactive) | -1.4e-05 (inactive) | 0.00789 (inactive) | inactive | 50.6% (active) |
| CCOC(=O)c1cc2c(=O)n3cccc(C)c3nc2n(Cc2cccnc2)c1=N | 583 | 3.3% (inactive) | -66.9% (inactive) | 157% | 0.481 | -1.62 | 0.0154 | 4.25% (inactive) | -0.457 (inactive) | -0.000115 (inactive) | 0.00416 (inactive) | inactive | 58.8% (active) |
| CCCCCCSC1=C(C#N)C(c2ccccc2)CC(=O)N1 (stereo unspecified) | 469 | 0.6% (inactive) | -6.9% (inactive) | 74.3% | 0.751 | 0.0915 | -1.53 | 18.9% (inactive) | -0.513 (inactive) | -6.1e-05 (inactive) | 0.00499 (inactive) | inactive | 24.3% (inactive) |
| c1ccc(Cc2nn[nH]n2)cc1 | 659 | -11% (inactive) | 49.2% (inactive) | 144% | -1.16 | 0.713 | 1.02 | -3.95% (inactive) | -0.426 (inactive) | -5.4e-05 (inactive) | 0.00705 (inactive) | inactive | -10.1% (inactive) |
| COc1ccc(C2N3CC4(C)CN2CC(C)(C3)C4O)cc1OC (stereo unspecified) | 348 | -20.6% (inactive) | -105% (inactive) | 122% | 0.441 | -1.49 | -0.949 | -5.26% (inactive) | -0.473 (inactive) | -7.1e-05 (inactive) | 0.00557 (inactive) | inactive | 37% (inactive) |
| O=C(Nc1ccc(Cl)cn1)C1CCCN1S(=O)(=O)c1ccccc1 (stereo unspecified) | 365 | 4.7% (inactive) | -101% (inactive) | 154% | 2.19 | 0.087 | -0.0829 | 11.3% (inactive) | -0.415 (inactive) | -4e-05 (inactive) | 0.00596 (inactive) | inactive | -3.35% (inactive) |
